From ChEMBL document CHEMBL3352115, “Discovery of APD334: Design of a Clinical Stage Functional Antagonist of the Sphingosine-1-phosphate-1 Receptor” (ACS Med Chem Lett, 2014)
Calls of active or inactive are those of the source. The rule behind the calls is not given here.

Experiments:
[1] = Drug level in Sprague-Dawley rat plasma at 14.5 ug/hr/kg dosed as constant infusion measured after 48 hrs; format: ADME, organism-based; conditions: iv
Outline: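 Male Sprague–Dawley rats given constant infusion at 14.5 μg/h/kg for 48 h; brain and plasma concentrations measured at 48 h.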

Rattus norvegicus [2] = test: Induction of body weight regain in Lewis rat collagen-induced arthritis model at 3 mg/kg, po qd measured on day 17 (reference value: 160.3 +/- 2.3 g); format: functional
[3] = Protein binding in rat plasma; format: ADME, cell-free; conditions: read-out: PPB (converted)
Rattus norvegicus [4] = test: Reduction in peripheral lymphocyte count in orally dosed rat measured after 24 hrs; format: ADME, organism-based
[5] = target: T1, Voltage-gated inwardly rectifying potassium channel KCNH2 (Homo sapiens, UniProt Q12809); test: Inhibition of human ERG by patch clamp assay
Mus musculus [6] = test: Reduction in disease severity in C57Bl/6 mouse experimental autoimmune encephalomyelitis model of multiple sclerosis at 3 mg/kg dosed once daily beginning on day 18 and continued to day 37; format: functional, organism-based; parameters: dose 3 mg/kg
Outline: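 Female C57Bl/6 mice with MOG35–55-induced EAE; once-daily treatment started day 18 after severe disease onset and continued to day 37; vehicle 0.5% methylcellulose; clinical scoring.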

[7] = Cmax in rat at 1 mg/kg equivalent, po; format: ADME, organism-based; parameters: dose 1 mg/kg, route oral; conditions: in vivo
Outline: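 SD rat given L-arginine salt orally as a solution in sterile water, 1.0 mg/kg free-acid equivalent; Cmax measured.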

[8] = Systemic clearance in dog at 1 mg/kg, iv; format: ADME, organism-based, Canis lupus familiaris; parameters: dose 1 mg/kg, route intravenous; conditions: in vivo
Salmonella typhimurium = test: Genotoxicity in Salmonella typhimurium in absence of rat liver S9 fraction by Ames bacterial reverse mutation assay; format: toxicity, organism-based; conditions: salmonella enterica subsp. enterica serovar typhimurium
Rattus norvegicus [9] = test: Effect on neurobehaviour in Sprague-Dawley rat up to 350 mg/kg; format: ADME, organism-based; parameters: dose 350 mg/kg; conditions: in vivo
Outline: (§1)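 CNS (neurobehavioral) and respiratory safety studies in SD rats, doses up to 350 mg/kg.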

[10] = target: Sphingosine 1-phosphate receptor 1 (Macaca mulatta) (UniProt H9EUW9); test: Agonist activity at monkey S1P1 receptor assessed as cAMP accumulation by HTRF assay relative to S1P; format: functional
Outline: (§2)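 HTRF cyclase (cAMP) functional assay at S1P1 of each species; EC50 taken as mean of three or more replicates; efficacy given as % agonism relative to S1P.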

[11] = AUC (0 to infinity) in dog at 1 mg/kg, iv or 3 mg/kg, po; format: ADME, organism-based, Canis lupus familiaris; conditions: plasma
Outline: (§3)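 Preclinical iv/po PK; amorphous free acid dosed orally as a suspension in 0.5% methyl cellulose; clearance and Vss from intravenous administration.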

[12] = Tmax in mouse at 1 mg/kg, iv or 1 mg/kg, po; format: ADME, organism-based; conditions: in vivo
Cytochrome P450 1A2 = Cytochrome P450 1A2 (Homo sapiens, UniProt P05177); test: Inhibition of CYP1A2 (unknown origin); format: ADME
[13] = AUC (0 to infinity) in rat at 1 mg/kg, iv or 1 mg/kg, po; format: ADME, organism-based; conditions: plasma; outline: as §3
Rattus norvegicus [14] = test: Improvement histological parameters of knee and ankles in Lewis rat collagen-induced arthritis model at 3 mg/kg, po qd measured on day 17; format: functional, organism-based; parameters: dose 3 mg/kg
[15] = Volume of distribution at steady state in monkey at 1 mg/kg, iv; format: ADME, organism-based, Macaca mulatta; parameters: dose 1 mg/kg, route intravenous; conditions: rhesus monkey, in vivo, read-out: Vdss
Rattus norvegicus [16] = test: Effect on respiratory function in Sprague-Dawley rat up to 350 mg/kg; format: ADME, organism-based; parameters: dose 350 mg/kg; conditions: in vivo; outline: as §1
[17] = Tmax in rat at 1 mg/kg, iv or 1 mg/kg, po; format: ADME, organism-based; conditions: in vivo
Mus musculus [18] = test: Reduction in peripheral lymphocyte count in orally dosed mouse measured after 24 hrs; format: ADME, organism-based
[19] = target: Sphingosine 1-phosphate receptor 4 (Homo sapiens) (UniProt O95977); test: Agonist activity at human S1P4 receptor by beta-arrestin recruitment assay relative to S1P
Adenosine receptor A3 = Adenosine receptor A3 (Homo sapiens, UniProt P0DMS8); test: Binding affinity to human adenosine A3 receptor
[20] = target: T1, Voltage-gated inwardly rectifying potassium channel KCNH2; test: Displacement of [3H]astemizole from human ERG
Outline: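 hERG interaction assessed by [³H]-astemizole binding displacement.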

[21] = Oral bioavailability in mouse at 1 mg/kg; format: ADME, organism-based; conditions: in vivo
Rattus norvegicus [22] = test: Effect on liver function in Sprague-Dawley rat at 30 to 1000 mg/kg; format: ADME, organism-based; parameters: dose 30-1000 mg/kg; conditions: in vivo
[23] = target: Sphingosine 1-phosphate receptor 1 (Homo sapiens, UniProt P21453); test: Agonist activity at human S1P1 receptor by beta-arrestin recruitment assay relative to S1P
Canis familiaris [24] = test: Reduction in peripheral lymphocyte count in orally dosed dog measured after 24 hrs; format: ADME, organism-based; conditions: Canis lupus familiaris
Mus musculus [25] = test: Systemic clearance in mouse at 1 mg/kg, iv relative to liver blood flow; format: ADME, organism-based; parameters: dose 1 mg/kg, route intravenous; conditions: in vivo
Canis familiaris [26] = test: Systemic clearance in dog at 1 mg/kg, iv relative to liver blood flow; format: ADME, organism-based, Canis lupus familiaris; parameters: dose 1 mg/kg, route intravenous; conditions: in vivo
[27] = Systemic clearance in monkey at 1 mg/kg, iv; format: ADME, organism-based, Macaca mulatta; parameters: dose 1 mg/kg, route intravenous; conditions: rhesus monkey, in vivo
[28] = Protein binding in human plasma; format: ADME, cell-free; conditions: read-out: PPB (converted)
[29] = Volume of distribution at steady state in mouse at 1 mg/kg, iv; format: ADME, organism-based; parameters: dose 1 mg/kg, route intravenous; conditions: in vivo, read-out: Vdss
Canis familiaris [30] = test: Effect on body temperature in telemeterized dog up to 40 mg/kg; format: ADME, organism-based, Canis lupus familiaris; parameters: dose 40 mg/kg; conditions: in vivo
Outline: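 Telemeterized dogs dosed at levels up to 40 mg/kg; pulse pressure, heart rate, body temperature and ECG parameters monitored.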

Cytochrome P450 3A4 = Cytochrome P450 3A4 (Homo sapiens, UniProt P08684); test: Inhibition of CYP3A4 (unknown origin); format: ADME
Cytochrome P450 2D6 = Cytochrome P450 2D6 (Homo sapiens, UniProt P10635); test: Inhibition of CYP2D6 (unknown origin); format: ADME
Rattus norvegicus [31] = test: Induction of body weight regain in Lewis rat collagen-induced arthritis model at 1 mg/kg, po qd measured on day 17 (reference value: 160.3 +/- 2.3 g); format: functional
[32] = AUC (0 to infinity) in mouse at 1 mg/kg, iv or 1 mg/kg, po; format: ADME, organism-based; conditions: plasma; outline: as §3
[33] = Activation of Inward rectifier potassium channel in human atrial myocytes; format: cell-based; conditions: Cardiac atrium
Outline: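 In vitro activation of the inward-rectifying potassium channel (IKACh) in human atrial myocytes, run alongside S1P as reference agonist; potency expressed as EC50.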

[34] = target: Sphingosine 1-phosphate receptor 1 (Mus musculus, UniProt O08530); test: Agonist activity at mouse S1P1 receptor assessed as cAMP accumulation by HTRF assay; format: functional; outline: as §2
Rattus norvegicus [35] = test: Improvement histological parameters of knee and ankles in Lewis rat collagen-induced arthritis model at 1 mg/kg, po qd measured on day 17; format: functional, organism-based; parameters: dose 1 mg/kg; conditions: Ankle/Knee
Mus musculus [36] = test: Reduction in inflammatory foci in C57Bl/6 mouse experimental autoimmune encephalomyelitis model of multiple sclerosis at 3 mg/kg dosed once daily beginning on day 18 and continued to day 37 by immunofluorescent staining method; format: functional, organism-based; parameters: dose 3 mg/kg
Outline: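 Therapeutic EAE in female C57Bl/6 mice, dosing from day 18; spinal cord and brain collected day 37; cerebellum sections immunostained for CD45 and CD3 with DAPI counterstain; inflammatory foci and infiltrating lymphocytes assessed.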

[37] = target: Sphingosine 1-phosphate receptor 2 (Homo sapiens, UniProt O95136); test: Agonist activity at human S1P2 receptor by beta-arrestin recruitment assay
[38] = target: Sphingosine-1-phosphate receptor 1 (Canis lupus familiaris, UniProt W5VNF7); test: Agonist activity at dog S1P1 receptor assessed as cAMP accumulation by HTRF assay; format: functional; outline: as §2
Chain of Sphingosine-1-phosphate receptor 1 (W5VNF7 whole entry): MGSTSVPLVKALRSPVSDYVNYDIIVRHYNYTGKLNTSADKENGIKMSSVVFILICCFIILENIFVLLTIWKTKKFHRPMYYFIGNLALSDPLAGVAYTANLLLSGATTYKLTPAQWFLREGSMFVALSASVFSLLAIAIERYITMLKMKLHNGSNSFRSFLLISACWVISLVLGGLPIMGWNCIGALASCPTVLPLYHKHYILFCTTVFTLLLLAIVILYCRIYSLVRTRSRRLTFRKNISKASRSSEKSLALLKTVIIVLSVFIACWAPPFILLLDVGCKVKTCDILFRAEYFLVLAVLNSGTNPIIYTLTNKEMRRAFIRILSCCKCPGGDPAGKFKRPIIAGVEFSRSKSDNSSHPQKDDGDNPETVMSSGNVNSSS

T1 sequence (Q12809 whole entry): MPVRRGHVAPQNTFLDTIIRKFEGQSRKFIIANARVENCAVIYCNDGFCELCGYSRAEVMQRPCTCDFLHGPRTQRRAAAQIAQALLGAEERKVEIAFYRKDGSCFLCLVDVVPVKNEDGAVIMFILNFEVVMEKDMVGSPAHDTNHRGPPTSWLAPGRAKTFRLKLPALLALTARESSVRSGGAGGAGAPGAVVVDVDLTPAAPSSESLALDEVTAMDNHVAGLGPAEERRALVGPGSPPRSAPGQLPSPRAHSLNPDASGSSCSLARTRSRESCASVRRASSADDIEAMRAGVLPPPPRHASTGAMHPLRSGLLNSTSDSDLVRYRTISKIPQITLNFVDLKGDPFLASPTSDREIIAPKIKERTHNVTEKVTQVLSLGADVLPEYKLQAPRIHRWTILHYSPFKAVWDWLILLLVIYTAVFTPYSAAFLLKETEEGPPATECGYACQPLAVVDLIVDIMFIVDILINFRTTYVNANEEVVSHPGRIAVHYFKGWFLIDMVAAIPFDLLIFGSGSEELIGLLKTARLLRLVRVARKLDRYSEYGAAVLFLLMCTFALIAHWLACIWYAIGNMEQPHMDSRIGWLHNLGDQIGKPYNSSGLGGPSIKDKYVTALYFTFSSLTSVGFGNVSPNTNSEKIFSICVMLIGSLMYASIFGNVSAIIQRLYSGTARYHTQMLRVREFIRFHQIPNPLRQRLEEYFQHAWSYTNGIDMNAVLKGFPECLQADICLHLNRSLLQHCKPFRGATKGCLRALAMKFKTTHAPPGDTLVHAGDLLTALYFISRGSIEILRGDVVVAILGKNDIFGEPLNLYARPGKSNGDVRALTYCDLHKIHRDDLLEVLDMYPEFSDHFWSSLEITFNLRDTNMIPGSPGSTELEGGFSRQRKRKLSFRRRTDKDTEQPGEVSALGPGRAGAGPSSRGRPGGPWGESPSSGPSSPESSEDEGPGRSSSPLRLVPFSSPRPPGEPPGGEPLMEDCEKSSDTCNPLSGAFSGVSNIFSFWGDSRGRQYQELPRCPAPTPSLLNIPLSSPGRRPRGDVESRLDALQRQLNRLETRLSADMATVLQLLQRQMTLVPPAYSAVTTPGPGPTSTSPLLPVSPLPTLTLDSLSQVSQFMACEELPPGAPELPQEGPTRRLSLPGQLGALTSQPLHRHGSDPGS
Chain of Sphingosine 1-phosphate receptor 1 (Mus musculus, UniProt O08530) (O08530 whole entry): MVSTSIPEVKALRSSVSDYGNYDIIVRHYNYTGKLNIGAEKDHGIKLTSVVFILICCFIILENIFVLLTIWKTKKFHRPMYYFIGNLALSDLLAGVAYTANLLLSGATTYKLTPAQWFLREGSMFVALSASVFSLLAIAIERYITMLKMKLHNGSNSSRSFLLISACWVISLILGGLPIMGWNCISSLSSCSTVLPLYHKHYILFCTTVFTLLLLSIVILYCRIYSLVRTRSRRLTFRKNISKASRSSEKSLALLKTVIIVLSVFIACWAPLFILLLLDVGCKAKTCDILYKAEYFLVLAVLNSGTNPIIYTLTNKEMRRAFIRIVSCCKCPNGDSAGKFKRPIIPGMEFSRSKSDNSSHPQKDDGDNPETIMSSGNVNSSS
Chain of Cytochrome P450 3A4 (P08684 whole entry): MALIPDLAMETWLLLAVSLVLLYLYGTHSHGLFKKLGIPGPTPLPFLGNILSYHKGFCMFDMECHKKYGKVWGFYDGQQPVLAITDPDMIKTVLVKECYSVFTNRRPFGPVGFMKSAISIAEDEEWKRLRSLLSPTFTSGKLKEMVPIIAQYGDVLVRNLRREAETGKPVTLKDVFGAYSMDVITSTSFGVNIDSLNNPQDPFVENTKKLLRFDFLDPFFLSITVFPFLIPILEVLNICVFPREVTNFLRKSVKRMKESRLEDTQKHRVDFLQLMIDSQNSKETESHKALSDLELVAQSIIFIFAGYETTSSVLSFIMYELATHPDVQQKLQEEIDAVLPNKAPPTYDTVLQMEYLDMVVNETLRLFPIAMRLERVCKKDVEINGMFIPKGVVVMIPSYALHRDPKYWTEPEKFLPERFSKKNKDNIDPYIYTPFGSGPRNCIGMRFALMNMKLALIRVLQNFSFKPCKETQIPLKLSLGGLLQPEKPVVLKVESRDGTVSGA
Chain of Sphingosine 1-phosphate receptor 4 (Homo sapiens) (O95977 whole entry): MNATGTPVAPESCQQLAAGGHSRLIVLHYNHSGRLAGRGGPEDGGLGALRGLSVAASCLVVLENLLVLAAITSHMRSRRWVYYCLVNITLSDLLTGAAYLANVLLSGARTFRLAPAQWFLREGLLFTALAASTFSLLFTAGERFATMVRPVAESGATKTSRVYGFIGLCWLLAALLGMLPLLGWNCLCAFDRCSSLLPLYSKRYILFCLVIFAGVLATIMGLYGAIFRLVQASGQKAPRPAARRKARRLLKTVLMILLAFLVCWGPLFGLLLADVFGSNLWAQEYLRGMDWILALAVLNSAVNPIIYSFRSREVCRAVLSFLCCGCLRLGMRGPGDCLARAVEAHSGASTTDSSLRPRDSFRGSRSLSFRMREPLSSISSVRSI
Chain of Sphingosine 1-phosphate receptor 1 (Macaca mulatta) (H9EUW9 as listed by the source): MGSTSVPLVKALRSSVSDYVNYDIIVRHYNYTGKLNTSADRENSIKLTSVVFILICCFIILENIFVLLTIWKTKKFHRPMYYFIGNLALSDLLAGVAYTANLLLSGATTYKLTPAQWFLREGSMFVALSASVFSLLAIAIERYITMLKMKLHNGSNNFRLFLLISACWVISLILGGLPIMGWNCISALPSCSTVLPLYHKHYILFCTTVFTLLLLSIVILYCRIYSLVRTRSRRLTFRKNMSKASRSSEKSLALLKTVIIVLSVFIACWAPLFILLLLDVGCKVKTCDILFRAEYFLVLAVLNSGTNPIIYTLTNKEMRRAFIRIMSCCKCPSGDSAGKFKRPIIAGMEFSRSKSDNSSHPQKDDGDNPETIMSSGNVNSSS
Chain of Adenosine receptor A3 (P0DMS8 whole entry): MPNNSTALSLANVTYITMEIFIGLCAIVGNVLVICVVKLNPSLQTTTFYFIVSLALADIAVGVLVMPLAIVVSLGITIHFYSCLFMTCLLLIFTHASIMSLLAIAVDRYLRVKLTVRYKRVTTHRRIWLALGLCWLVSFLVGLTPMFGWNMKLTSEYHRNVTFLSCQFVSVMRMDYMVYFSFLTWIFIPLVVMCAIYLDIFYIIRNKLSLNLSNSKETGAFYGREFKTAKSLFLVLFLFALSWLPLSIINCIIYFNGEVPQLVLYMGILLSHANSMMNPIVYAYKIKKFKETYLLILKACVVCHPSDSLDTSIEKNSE
Chain of Sphingosine 1-phosphate receptor 1 (Homo sapiens, UniProt P21453) (P21453 whole entry): as the sequence (H9EUW9 as listed by the source) above, with S3P, L12H, T37I, R41K, P189S, M241I, D365E counted along it
Chain of Cytochrome P450 2D6 (P10635 whole entry): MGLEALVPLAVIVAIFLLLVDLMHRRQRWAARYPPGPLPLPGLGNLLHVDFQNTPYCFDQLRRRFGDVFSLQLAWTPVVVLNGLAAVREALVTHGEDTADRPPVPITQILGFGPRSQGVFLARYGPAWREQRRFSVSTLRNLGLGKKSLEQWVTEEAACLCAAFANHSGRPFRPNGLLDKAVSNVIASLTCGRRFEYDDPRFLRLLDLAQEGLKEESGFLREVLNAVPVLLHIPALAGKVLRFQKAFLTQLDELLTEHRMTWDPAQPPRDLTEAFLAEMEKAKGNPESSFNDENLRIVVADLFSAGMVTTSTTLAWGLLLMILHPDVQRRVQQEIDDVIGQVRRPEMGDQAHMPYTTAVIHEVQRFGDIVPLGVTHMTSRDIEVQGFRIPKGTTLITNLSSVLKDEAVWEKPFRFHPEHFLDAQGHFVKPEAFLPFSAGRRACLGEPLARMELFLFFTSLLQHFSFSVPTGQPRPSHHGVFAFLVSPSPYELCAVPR
Chain of Cytochrome P450 1A2 (P05177 whole entry): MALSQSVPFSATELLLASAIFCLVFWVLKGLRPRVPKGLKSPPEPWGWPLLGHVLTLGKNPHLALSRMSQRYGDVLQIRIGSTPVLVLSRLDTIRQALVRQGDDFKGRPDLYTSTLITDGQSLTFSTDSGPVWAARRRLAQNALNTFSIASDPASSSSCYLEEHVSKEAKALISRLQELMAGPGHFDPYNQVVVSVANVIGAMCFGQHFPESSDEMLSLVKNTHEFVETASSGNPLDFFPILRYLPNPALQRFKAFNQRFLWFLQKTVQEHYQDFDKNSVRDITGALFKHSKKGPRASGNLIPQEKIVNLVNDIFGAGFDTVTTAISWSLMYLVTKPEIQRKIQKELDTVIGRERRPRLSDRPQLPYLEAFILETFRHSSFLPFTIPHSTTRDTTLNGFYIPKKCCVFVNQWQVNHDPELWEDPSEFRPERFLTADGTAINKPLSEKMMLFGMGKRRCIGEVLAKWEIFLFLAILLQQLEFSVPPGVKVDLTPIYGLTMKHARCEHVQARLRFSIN
Chain of Sphingosine 1-phosphate receptor 2 (O95136 whole entry): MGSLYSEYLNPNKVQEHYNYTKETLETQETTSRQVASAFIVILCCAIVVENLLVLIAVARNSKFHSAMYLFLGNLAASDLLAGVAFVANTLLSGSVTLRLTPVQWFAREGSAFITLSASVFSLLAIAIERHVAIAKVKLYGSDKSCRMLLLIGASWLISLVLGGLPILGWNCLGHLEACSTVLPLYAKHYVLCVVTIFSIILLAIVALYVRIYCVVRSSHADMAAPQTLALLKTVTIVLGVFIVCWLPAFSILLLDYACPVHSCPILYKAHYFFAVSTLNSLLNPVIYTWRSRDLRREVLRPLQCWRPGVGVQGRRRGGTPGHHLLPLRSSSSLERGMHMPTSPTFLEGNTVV

## O=C(O)C[C@H]1CCc2c1[nH]c1ccc(OCc3ccc(C4CCCC4)c(C(F)(F)F)c3)cc21 [ETRASIMOD]
[1]
  concentration at 48 h: 110 nM
Rattus norvegicus [2]
  Activity: 182.3 g
[3]
  fraction unbound: 0.02
Rattus norvegicus [4]
  IC50: 0.051 µM
[5]
  IC50: > 30 µM
Mus musculus [6]
  Activity: Active
[7]
  Cmax: 361 ng/mL
[8]
  clearance: 0.23 mL/min/kg
Salmonella typhimurium
  Activity: Non-toxic
Rattus norvegicus [9]
  Activity: Non-toxic
[10]
  Emax: 95%
[11]
  AUC(0-inf): 164000 ng·h/mL
[12]
  Tmax: 8 h
Cytochrome P450 1A2
  IC50: > 50 µM
[13]
  AUC(0-inf): 3790 ng·h/mL
Rattus norvegicus [14]
  Activity: Active
[15]
  Vd: 0.411 L/kg
Rattus norvegicus [16]
  Activity: Non-toxic
[17]
  Tmax: 7.33 h
Mus musculus [18]
  IC50: 0.101 µM
[19]
  Emax: 63%
Adenosine receptor A3
  IC50: 3.3 µM
[20]
  IC50: > 30 µM
[21]
  bioavailability: 100%
Rattus norvegicus [22]
  Activity: Non-toxic
[23]
  Emax: 110%
Canis familiaris [24]
  IC50: 0.058 µM
Mus musculus [25]
  CL: 2%
Canis familiaris [26]
  CL: 0.746%
[27]
  clearance: 0.947 mL/min/kg
[28]
  fraction unbound: 0.022
[29]
  Vd: 1.93 L/kg
Canis familiaris [30]
  Activity: Non-toxic
Cytochrome P450 3A4
  IC50: > 50 µM
Cytochrome P450 2D6
  IC50: > 50 µM
Rattus norvegicus [31]
  Activity: 178.6 g
[32]
  AUC(0-inf): 10300 ng·h/mL
[33]
  EC50: 0.0299 µM
[34]
  EC50: 0.00044 µM
Rattus norvegicus [35]
  Activity: Active
Mus musculus [36]
  Activity: Active
[37]
  EC50: > 10 µM
[38]
  EC50: 0.00034 µM
